In brackets after ≈: the same amount, converted by molar mass. Activity calls are given as the source filed them. The calls are words filed in the database; no cut-off is given here.
Columns and labels:
[1] = tested on: HepG2; assay: Cytotoxicity against human HepG2 cells after 1 to 4 hrs by MTS assay; assay type: cell-based
Procedure, shortened: (§1)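 HepG2 and THP-1 cells grown in RPMI 1640 with 10% FBS at 37 °C, 5% CO₂, and passaged twice weekly. Compounds applied as continuous exposure. Viability read by MTS reagent, 1–4 h incubation, absorbance at 490 nm; IC₅₀ derived.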

[2] = tested on: Plasmodium falciparum; assay: Antimalarial activity against multidrug-resistant Plasmodium falciparum TM91C235 after 48 hrs by [3H]hypoxanthine incorporation assay; assay type: functional, organism-based
Procedure, shortened: (§2)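 [3H]hypoxanthine incorporation assay (Desjardins method, Milhous modification) with 48 h drug exposure. Compounds and controls were 2-fold diluted across 11 concentrations. IC50 was fitted by nonlinear logistic dose-response. Values are averaged where multiple results were generated, with relative errors usually <30%.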

[3] = Half life in mouse liver microsomes at 1 uM by LCMS analysis; assay type: ADME, Microsome
Procedure, shortened: (§3)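 Compound at 1 μM final with 0.5 mg/mL pooled human or mouse liver microsomes, 1.3 mM NADP, 3.3 mM MgCl₂, 0.1 M PBS pH 7.4. Reaction started with 1 U/mL G6PD, shaken at 37 °C. Aliquots quenched with cold acetonitrile at 0, 10, 20, 30 and 60 min and quantified by LCMS. t₁/₂ taken from log plot of total ion chromatogram area remaining.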

[4] = tested on: Plasmodium falciparum; assay: Antimalarial activity against chloroquine-sensitive Plasmodium falciparum D6 after 48 hrs by [3H]hypoxanthine incorporation assay; assay type: functional, organism-based; procedure, shortened: as §2
[5] = Half life in human liver microsomes at 1 uM by LCMS analysis; assay type: ADME, Microsome; procedure, shortened: as §3
[6] = tested on: THP-1; assay: Cytotoxicity against human THP1 cells after 1 to 4 hrs by MTS assay; assay type: cell-based; procedure, shortened: as §1
[7] = tested on: Plasmodium berghei; assay: Antiplasmodial activity against Plasmodium berghei KBG-173 infected in mouse assessed as mouse without parasitemia at 960 mg/kg, sc bid for 3 days measured on day 31; assay type: functional, organism-based; design: dose 960 mg/kg
Procedure, shortened: (§4)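 P. berghei KBG-173: 5 × 10⁶ infected erythrocytes injected intraperitoneally into male mice (24–30 g); parasitemia 1.0–3.7% by day 3. Oil suspension given subcutaneously twice daily at 160, 40 or 10 mg/kg on days 3–5 postinfection (totals 960/240/60 mg/kg); 4–5 mice per group. Blood films on day 6, then biweekly to day 31; film-negative on day 31 counted as cured.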

[8] = tested on: Plasmodium berghei; assay: Antiplasmodial activity against Plasmodium berghei KBG-173 infected in mouse assessed as mouse without parasitemia at 60 mg/kg, sc bid for 3 days measured on day 31; assay type: functional, organism-based; design: dose 60 mg/kg; procedure, shortened: as §4
[9] = tested on: Plasmodium berghei; assay: Antiplasmodial activity against Plasmodium berghei KBG-173 infected in sc dosed mouse administered bid for 3 days; assay type: functional
Procedure, shortened: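 Male mice (24-30 g) were infected ip with 5 × 10⁶ P. berghei KBG-173-infected erythrocytes. Drug suspended in palm/peanut oil was given sc twice daily on days 3-5 post-infection at 160, 40 or 10 mg/kg per dose, 0.01 mL/g, in groups of 4-5. Blood films were taken day 6, then biweekly to day 31. Mice smear-negative on day 31 were counted cured. CD50 is the daily dose curing 50%.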

[10] = tested on: Plasmodium falciparum; assay: Antimalarial activity against chloroquine/pyrimethamine-resistant Plasmodium falciparum W2 after 48 hrs by [3H]hypoxanthine incorporation assay; assay type: functional, organism-based; procedure, shortened: as §2
[11] = Apparent volume of distribution during terminal phase in Sprague-Dawley rat at 10 mg/kg, iv and 30 mg/kg, po; assay type: ADME, organism-based; conditions: in vivo, read-out: Vz/F
Procedure, shortened: (§5)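 Male Sprague-Dawley rats (250–300 g), crossover design. Dosed 10 mg/kg iv, then 2-day washout, then 30 mg/kg oral (free base equivalent), formulated in 1%/20% Encapsin (w/v) and saline. Blood sampled up to 24 h and analysed by LC-MS/MS. Clearance and terminal-phase Vd based on blood concentration.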

[12] = Half life in Sprague-Dawley rat at 10 mg/kg, iv and 30 mg/kg, po; assay type: ADME, organism-based; conditions: in vivo; procedure, shortened: as §5
[13] = Oral bioavailability in Sprague-Dawley rat at 30 mg/kg; assay type: ADME, organism-based; conditions: in vivo; procedure, shortened: as §5
[14] = tested on: Plasmodium falciparum; assay: Antimalarial activity against Plasmodium falciparum after 68 hrs; assay type: functional, organism-based
[15] = Blood clearance in Sprague-Dawley rat at 10 mg/kg, iv and 30 mg/kg, po; assay type: ADME, organism-based; conditions: whole blood; procedure, shortened: as §5
[16] = tested on: Plasmodium berghei; assay: Antiplasmodial activity against Plasmodium berghei KBG-173 infected in mouse assessed as mouse without parasitemia at 240 mg/kg, sc bid for 3 days measured on day 31; assay type: functional, organism-based; design: dose 240 mg/kg; procedure, shortened: as §4
[17] = tested on: Plasmodium falciparum; assay: Ratio of compound IC50 to Azithromycin IC50 for Plasmodium falciparum; assay type: functional

| SMILES | IC50 [1] [nM] | IC50 [2] [nM] | half-life at 1 µM [3] [h] | IC50 [4] [nM] | half-life at 1 µM [5] [h] | IC50 [6] [nM] | Activity [7] | Activity [8] | CD50 [9] [mg/kg] | IC50 [10] [nM] | Vd/F [11] [L/kg] | half-life [12] [h] | bioavailability [13] [%] | IC50 [14] [µg/mL] | clearance [15] [mL/min/kg] | Activity [16] | Ratio IC50 [17] |
| --- | --- | --- | --- | --- | --- | --- | --- | --- | --- | --- | --- | --- | --- | --- | --- | --- | --- |
| CC[C@H]1OC(=O)[C@H](C)[C@@H](O[C@H]2C[C@@](C)(OC)[C@@H](O)[C@H](C)O2)[C@H](C)[C@@H](O[C@@H]2O[C@H](C)C[C@H](N(C)C)[C@H]2O)[C@](C)(O)C[C@@H](C)CN(CCCN(CCC#N)C(=S)NCCc2ccccc2)[C@H](C)[C@@H](O)[C@]1(C)O | 13000 | 48 | > 2 | 88 | 1.72 | 6000 | inactive | inactive | >960 | 51 |  |  |  |  |  |  |  |
| CC[C@H]1OC(=O)[C@H](C)[C@@H](O[C@H]2C[C@@](C)(OC)[C@@H](O)[C@H](C)O2)[C@H](C)[C@@H](O[C@@H]2O[C@H](C)C[C@H](N(C)C)[C@H]2O)[C@](C)(O)C[C@@H](C)CN(C)[C@H](C)[C@@H](O)[C@]1(C)O [AZITHROMYCIN] | > 50000 | 2110 | > 2 | 1040 | > 2 | > 50000 | Active |  | 50 | 2290 | 20 | 24 | 33 | 0.5 (≈ 0.668 µM) | 11 | Active | 88 |
| CC[C@H]1OC(=O)[C@H](C)[C@@H](O[C@H]2C[C@@](C)(OC)[C@@H](O)[C@H](C)O2)[C@H](C)[C@@H](O[C@@H]2O[C@H](C)C[C@H](N(C)C)[C@H]2O)[C@](C)(O)C[C@@H](C)CN(CCCN(CCC#N)C(=O)Nc2ccc(Cl)cc2Cl)[C@H](C)[C@@H](O)[C@]1(C)O | 22000 | 123 | > 2 | 229 | > 2 | 15000 | Active |  | 420 | 199 | 23.3 | 41.5 | 18.4 |  | 7.7 |  |  |
